From ChEMBL document CHEMBL1154114, “7-((4-Substituted)piperazin-1-yl) derivatives of ciprofloxacin: synthesis and in vitro biological evaluation as potential antitumor agents” (Bioorg Med Chem, 2009)

Columns and labels:
[1] = test system: A549; test: Antitumor activity against human A549 cells after 5 days by MTT assay; type: functional, cell-based; conditions: A549, 120 h
Procedure, shortened: (§1)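 Five human cancer lines (prostate PC-3, glioblastoma U373-MG, colorectal LoVo, NSCLC A549, breast MCF-7) plated at 10⁴ to 3×10⁴ cells/mL depending on cell type, allowed 24 h to attach, then cultured 120 h with or without drug at nine concentrations. MTT reduction to formazan read at 570 nm (reference 630 nm).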

[2] = test system: PC-3; test: Antitumor activity against human PC3 cells after 5 days by MTT assay; type: functional, cell-based; conditions: PC-3, 120 h; procedure, shortened: as §1
[3] = test system: MCF7; test: Antitumor activity against human MCF7 cells after 5 days by MTT assay; type: functional, cell-based; conditions: MCF7, 120 h; procedure, shortened: as §1
[4] = test system: LoVo; test: Antitumor activity against human LoVo cells after 5 days by MTT assay; type: functional, cell-based; conditions: 120 h; procedure, shortened: as §1
[5] = Antitumor activity against human U373MG cells after 5 days by MTT assay; type: functional, cell-based, U-373MG ATCC; conditions: U373 MG, 120 h; procedure, shortened: as §1
[6] = test system: MCF7; test: Inhibition of human MCF7 cell proliferation by MTT assay; type: functional, cell-based
[7] = test system: KB; test: Inhibition of human KB cell proliferation by MTT assay; type: functional, cell-based
[8] = test system: A-431; test: Inhibition of human A431 cell proliferation by MTT assay; type: functional, cell-based
[9] = test system: HeLa; test: Inhibition of human HeLa cell proliferation; type: functional, cell-based
[10] = Inhibition of mouse NIH/3T3 cell proliferation by MTT assay; type: cell-based; conditions: NIH3T3
[11] = test system: SK-MEL; test: Inhibition of human SK-MEL cell proliferation by MTT assay; type: functional, cell-based
[12] = test system: SW480; test: Inhibition of human SW480 cell proliferation by MTT assay; type: functional, cell-based
[13] = test system: NCI-H460; test: Inhibition of human NCI-H460 cell proliferation by sulphorodhamine B assay; type: functional, cell-based
[14] = test system: EJ; test: Inhibition of human EJ cell proliferation by MTT assay; type: functional, cell-based
[15] = Toxicity in ip dosed B6D2F1 mouse assessed as maximum tolerated dose after 28 days; type: organism-based; conditions: in vivo
Procedure, shortened: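 Healthy mice, three per group, each given a single ip dose and observed for up to 28 days. The MTD index is the highest single dose given without causing any deaths in the group.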

[16] = Stability in phosphate buffer of pH 7.4 after 6 days; type: physicochemical; conditions: read-out: Stability
Procedure, shortened: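 Compound dissolved at 1 mM in DMSO, diluted with phosphate buffer pH 7.4 to 1 mL, incubated sealed at 37 °C for 6 days. A t0 aliquot was held at 4 °C. HPLC with 280 nm detection and duplicate injections, with expected degradation products as references. Stability is taken as compound peak area over (compound + degradation product) peak area.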

[17] = test system: MG-63; test: Inhibition of human MG63 cell proliferation assessed as bromodeoxyuridine incorporation during DNA synthesis after 48 hrs by ELISA; type: functional, cell-based; conditions: MG-63, 48 h
[18] = test system: HeLa; test: Inhibition of human HeLa cell proliferation assessed as bromodeoxyuridine incorporation during DNA synthesis after 48 hrs by ELISA; type: functional, cell-based
[19] = test system: CHO; test: Inhibition of verapamil-resistant CHO cell proliferation by colony-forming assay; type: cell-based; conditions: Cricetulus griseus
[20] = test system: CHO; test: Inhibition of CHO cell proliferation by colony-forming assay; type: cell-based; conditions: Cricetulus griseus
[21] = test system: Drosophila melanogaster; test: Inhibition of Drosophila melanogaster DNA topoisomerase 2-mediated pBR322 DNA relaxation by agarose gel electrophoresis
[22] = test system: MC3T3-E1; test: Inhibition of mouse MC3T3-E1 cell proliferation after 48 to 72 hrs; type: functional, cell-based

| Compound | IC50 [1] [µM] | IC50 [2] [µM] | IC50 [3] [µM] | IC50 [4] [µM] | IC50 [5] [µM] | other results |
| --- | --- | --- | --- | --- | --- | --- |
| CCCCCCCCCCCCOC(=O)N1CCN(c2cc3c(cc2F)c(=O)c(C(=O)O)cn3C2CC2)CC1 | 273 | 217 | 200 | 347 | 94 |  |
| CCn1cc(C(=O)O)c(=O)c2cc(F)c(N3CCNCC3)cc21 [NORFLOXACIN] |  |  |  |  |  | IC50 [6]: 238 µM; IC50 [7]: 150 µM; IC50 [8]: 70 µM; IC50 [9]: 390 µM; IC50 [10]: > 1000 µM; IC50 [11]: 194 µM; IC50 [12]: 168 µM; IC50 [13]: 86 µM; IC50 [14]: 210 µM |
| CCCCCCCCCCCCCC(=O)OCC(=O)N1CCN(c2cc3c(cc2F)c(=O)c(C(=O)O)cn3C2CC2)CC1 | 742 | 745 | 828 | 766 | 748 |  |
| CCCCCCCCCCC(=O)OCC(=O)N1CCN(c2cc3c(cc2F)c(=O)c(C(=O)O)cn3C2CC2)CC1 | > 1000 |  | 816 | 828 | > 1000 |  |
| CCCCOC(=O)N1CCN(c2cc3c(cc2F)c(=O)c(C(=O)O)cn3C2CC2)CC1 | 42 | 9 | 14 | 52 | 31 | MTD at 672 h [15]: > 80 mg/kg; remaining at 144 h [16]: 100% |
| COc1c(N2C[C@@H]3CCCN[C@@H]3C2)c(F)cc2c(=O)c(C(=O)O)cn(C3CC3)c12 [MOXIFLOXACIN] |  |  |  |  |  | IC50 [17]: 230 µM; IC50 [18]: 320 µM |
| CC(C)(C)C(=O)N1CCN(c2cc3c(cc2F)c(=O)c(C(=O)O)cn3C2CC2)CC1 | 509 | 246 | 85 | 93 | 67 |  |
| O=C(O)c1cn(C2CC2)c2c(F)c(-c3ccc(O)cc3)c(F)cc2c1=O |  |  |  |  |  | IC50 [19]: 12 µM; IC50 [20]: 9 µM; Activity [21]: 60 µM |
| CCCCCCCCCCCCCCCC(=O)OCC(=O)N1CCN(c2cc3c(cc2F)c(=O)c(C(=O)O)cn3C2CC2)CC1 | 112 | 30 | 56 | 75 | 119 |  |
| C[C@@H]1CN(c2c(F)c(N)c3c(=O)c(C(=O)O)cn(C4CC4)c3c2F)C[C@H](C)N1 [SPARFLOXACIN] |  |  |  |  |  | IC50 [9]: 265 µM; IC50 [10]: 122 µM |
| NC1CCN(c2nc3c(cc2F)c(=O)c(C(=O)O)cn3-c2ccc(F)cc2F)C1 (stereo not given) [TOSUFLOXACIN] |  |  |  |  |  | IC50 [9]: 32 µM |
| CCCCCCCCC(=O)N1CCN(c2cc3c(cc2F)c(=O)c(C(=O)O)cn3C2CC2)CC1 | 6 | 7 | 26 | 30 | 24 |  |
| O=C(O)c1cn(C2CC2)c2cc(N3CCN(C(=O)Cc4ccccc4)CC3)c(F)cc2c1=O | 29 | 243 | 32 | 41 | 34 |  |
| CCCCCCCCCCCCCC(=O)N1CCN(c2cc3c(cc2F)c(=O)c(C(=O)O)cn3C2CC2)CC1 | 56 | 94 | 96 | 101 | 205 |  |
| CC(=O)OCC(=O)N1CCN(c2cc3c(cc2F)c(=O)c(C(=O)O)cn3C2CC2)CC1 | 373 | 176 | 279 | 268 | 99 |  |
| C[C@H]1COc2c(N3CCN(C)CC3)c(F)cc3c(=O)c(C(=O)O)cn1c23 [LEVOFLOXACIN] |  |  |  |  |  | IC50 [22]: 220 µM; IC50 [13]: 152 µM |
| CCCCCCCC(=O)OCC(=O)N1CCN(c2cc3c(cc2F)c(=O)c(C(=O)O)cn3C2CC2)CC1 | 16 | 23 | 818 | 29 | 53 | remaining at 144 h [16]: > 97% |
| CCn1cc(C(=O)O)c(=O)c2cc(F)c(N3CCNCC3)nc21 [ENOXACIN] |  |  |  |  |  | IC50 [6]: 193 µM; IC50 [7]: 137 µM; IC50 [8]: 150 µM; IC50 [9]: 170 µM; IC50 [11]: 196 µM; IC50 [12]: 159 µM; IC50 [13]: 36 µM; IC50 [14]: 178 µM |
| CCCCCCCCCCCC(=O)OCC(=O)N1CCN(c2cc3c(cc2F)c(=O)c(C(=O)O)cn3C2CC2)CC1 | 15 | 3 | 621 | 39 | 49 | remaining at 144 h [16]: > 98% |
| CCC(=O)N1CCN(c2cc3c(cc2F)c(=O)c(C(=O)O)cn3C2CC2)CC1 | 402 | 352 | 727 | 306 | 279 |  |
